# About 820 (0.23%) of roughly 360,000 compounds were called active.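 Rule for the calls: active = compounds that cut the enzyme signal by at least half of the control window in the single-dose screen; inactive = the rest.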 For the sample, actives were picked, then their nearest neighbours and some compounds at random.
# Molecular target: Low molecular weight phosphotyrosine protein phosphatase (Homo sapiens) (UniProt P24666)
# Assay: inhibition of human LMPTP-A enzyme – biochemical, fluorescence intensity, uHTS, primary screen (AID 651560);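 note: plate controls were DMSO wells with enzyme plus substrate for no effect and substrate without enzyme for full effect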
# Conditions: recombinant LMPTP-A, OMFP fluorogenic substrate, at 20 µM, hits give high values
# In short: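 material = LMPTP-A | quantity = 0.625 nM enzyme | reagent = OMFP substrate, 400 µM final | buffer or medium = Bis-Tris pH 6.0, DTT, detergent | detection = endpoint fluorescence intensity from OMFP dephosphorylation | dosing = single 20 µM dose | read-out basis = % inhibition relative to no-enzyme and uninhibited control wells | control set = no-enzyme and uninhibited controls | timing = 50 min at room temperature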
# Low molecular weight phosphotyrosine protein phosphatase (Homo sapiens), sequence (P24666 whole entry, looked up): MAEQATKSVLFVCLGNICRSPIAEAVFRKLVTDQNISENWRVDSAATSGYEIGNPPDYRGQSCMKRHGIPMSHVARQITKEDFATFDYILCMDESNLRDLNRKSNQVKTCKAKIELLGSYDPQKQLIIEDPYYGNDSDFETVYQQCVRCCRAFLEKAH
row,SMILES,inhibition
1,Cn1c(=O)cc(OCC(=O)N2CCN(c3ccccc3F)CC2)c2ccccc21,-0.233% (inactive)
2,Cc1ccc(C(=O)O)cc1-c1ccc(/C=C2\SC(=O)N(CC(=O)Nc3ccc4c(c3)OCO4)C2=O)o1,61.2% (active)
3,COc1ccc(C#Cc2c(-c3ccc(OC)cc3)oc3ccc(-c4ccc5c(c4)OCO5)cc23)cc1,0.696% (inactive)
4,O=S(=O)(NN=C1CCCCCCC1)c1ccc(Br)cc1,0.285% (inactive)
5,COc1ccccc1OCCNC(=O)C(CCSC)NC(=O)COc1ccccc1 (stereo not given),-1.42% (inactive)
6,O=C(Nc1ccc(C2CC2(Cl)Cl)cc1)c1cccc([N+](=O)[O-])c1 (stereo not given),2.23% (inactive)
7,O=C(CCc1nc2sc3c(c2c(=O)[nH]1)CCCC3)NCC(=O)Nc1ccccc1Br,9.36% (inactive)
8,CCOCCCNc1nc(-c2ccccc2)nc2ccccc12,57.8% (active)
9,Cn1c(=O)[nH]c(=O)c2c1nc(NCCCn1ccnc1)n2Cc1cccc(Br)c1,-1.82% (inactive)
10,N#Cc1ccc(OCC(=O)NC(=O)NC2CCS(=O)(=O)C2)cc1 (stereo not given),-1.41% (inactive)
11,O=c1c2cc(-c3ccccc3)sc2nc2n1N=C(c1cccs1)CS2,61.5% (active)
12,COCCCNC(=O)C1CC(=O)N(CCc2ccccc2)C1 (stereo not given),-0.151% (inactive)
13,COc1ccc(CCNc2ncnc3c2nnn3Cc2ccccc2)cc1,1.88% (inactive)
14,CSCCC(NC(=O)c1ccco1)C(=O)NCCc1ccc(F)cc1 (stereo not given),-1.2% (inactive)
15,CCOC1=C2CN(S(=O)(=O)c3ccc(C)cc3)[C@H](c3cccs3)C[C@H]2[C@H]2C(=O)N(c3ccccc3)C(=O)[C@H]2C1,0.231% (inactive)
16,COc1ccc(CC(=O)Nc2sc(Cc3ccccc3)c(C)c2C(N)=O)cc1,0.191% (inactive)
17,C/C(=N\Nc1nc2ccccc2[nH]1)c1cccs1,1.27% (inactive)
18,COc1cc(NC(=S)N2CCCC(C)C2)c(OC)cc1Cl (stereo not given),0.265% (inactive)
19,NNC(=O)c1cccc(COCC(F)(F)C(F)F)c1,-2.64% (inactive)
20,O=c1c2ccccc2nnn1CSc1nc2sc3c(c2c(=O)n1CC1CCCO1)CCC3 (stereo not given),4.21% (inactive)
21,O=C(CSc1ccc(-c2ccccn2)nn1)Nc1ccccc1,0.337% (inactive)
22,Cn1c(C(=O)OC(C(=O)NC2CCCCC2)c2ccccn2)cc2sccc21 (stereo not given),0.323% (inactive)
23,COc1ccccc1C(CNC(=O)c1cccc(NS(=O)(=O)c2ccc(Br)cc2)c1)N(C)C (stereo not given),-1.5% (inactive)
24,C[C@]12CC[C@H](O)CC1=CCC1C2CC[C@@]2(C)C1CC[C@@H]2NC(=O)CCC(=O)O (stereo not given in full),-0.874% (inactive)
25,Cn1ccc(=Nc2ccc(NC(=O)c3ccc(N=c4ccn(C)c5ccc([N+](=O)[O-])cc45)cc3)cc2)cc1,78% (active)
26,O=C(O)COCC(=O)NCc1csc2ccc(Cl)cc12,-1.97% (inactive)
27,CC1(C)CC(=O)C2=C(C1)N=C1SCCC(=O)N1C2c1ccc(C(F)(F)F)cc1 (stereo not given),0.279% (inactive)
28,COc1cccc(CNc2nc(NCc3cccs3)nc3ccsc23)c1,27% (inactive)

row,SMILES,inhibition
1,Cc1ccccc1OCC(=O)NNC(=O)c1ccc(-n2cncn2)c([N+](=O)[O-])c1,-1.02% (inactive)
2,O=c1cc(N2CCCCC2)c(-c2ccccc2)nn1Cc1cccc(F)c1,-0.671% (inactive)
3,Cc1cccc(C)c1NC1=NC(=S)N(c2ccc(N(C)C)cc2)C1(C)C,-0.864% (inactive)
4,O=C(COc1ccc([N+](=O)[O-])cc1)Nc1cccc(C(=O)Nc2ccccc2C(=O)O)c1,0.459% (inactive)
5,CCN(c1ccc2c(c1)OCO2)S(=O)(=O)c1cc(Br)cc2c1N(C(=O)C1CC1)CC2,3.91% (inactive)
6,COc1ccccc1N(CC(=O)NC1CCCC1)C(=O)C1(C)CC(=O)N=C2C=CC(C)=CN21 (stereo not given),-0.3% (inactive)
7,NS(=O)(=O)c1ccc(CCNC(=O)COC(=O)COc2cccc(C(F)(F)F)c2)cc1,-0.314% (inactive)
8,CCOC(=O)N1CCN(Cc2nc3ccc([N+](=O)[O-])cc3c(=O)n2-c2cccc(OC)c2)CC1,-0.855% (inactive)
9,CS(=O)(=O)N1CCCCC1c1cc(C(=O)NCc2ccccc2)no1 (stereo not given),-1.43% (inactive)
10,Cc1ccc(S(=O)(=O)N[C@@H](Cc2ccccc2)C(=O)N2CCC(C(=O)N[C@H](C(=O)O)C(C)O)CC2)cc1 (stereo not given in full),-1.25% (inactive)
11,CCOc1ccc(-c2nc(N)ncc2-c2ccccc2OC)c(O)c1,53.5% (active)
12,OCCC#Cc1ccc(CN2CCN(Cc3ccsc3)C(CCO)C2)cc1 (stereo not given),1.89% (inactive)
13,C[C@H](CO)N1C[C@H](C)[C@@H](CN(C)S(=O)(=O)c2ccc(Oc3ccccc3)cc2)OCc2cn(nn2)CCCC1=O,-0.314% (inactive)
14,Cc1cc(-c2nc(C)c(-c3nnc(SCC(=O)Nc4ccccc4)n3C)s2)no1,-0.511% (inactive)
15,CN(C)C(=O)Cn1c(=O)n(S(=O)(=O)c2ccccc2)c2ccccc21,-0.0726% (inactive)
16,O=C(NCc1ccc2c(c1)OCO2)c1sccc1Br,-0.435% (inactive)
17,CCN1CCN(c2ccc(S(=O)(=O)N3CCCCC3)cc2NC(=O)Cc2c(Cl)cccc2Cl)CC1,1.2% (inactive)
18,CC1CCCC(C)N1C(=O)COC(=O)c1ccccc1C(=O)c1ccccc1 (stereo not given),-1.53% (inactive)
19,FC(F)(F)c1cccc(-c2nc(COc3ccc(Cl)cc3Cl)no2)c1,2.97% (inactive)
20,C[C@H]1CN([C@@H](C)CO)S(=O)(=O)c2ccc(-c3cccc(F)c3)cc2O[C@@H]1CN(C)C,-1.08% (inactive)
21,CN(C(=O)COC(=O)c1cc(-c2ccco2)nc2ccccc12)C1CCS(=O)(=O)C1 (stereo not given),66.6% (active)
22,CCOc1cc2[nH]c(=S)n(Cc3ccc(C(=O)N4CCN(C)CC4)cc3)c(=O)c2cc1OCC,1.07% (inactive)
23,O=C(COC(=O)c1ccc([N+](=O)[O-])o1)NC12CC3CC(CC(C3)C1)C2,1.22% (inactive)
24,CC(OC(=O)c1c(F)cccc1F)C(=O)NCCC1=CCCCC1 (stereo not given),0.59% (inactive)
25,Cc1[nH]c(N)nc(=S)c1CCCNc1ccccc1,4.94% (inactive)
26,CCSc1nc2c(c(=O)[nH]1)C(c1cccnc1)C(C(=O)OC(C)C)=C(C)N2 (stereo not given),-1.3% (inactive)
27,Fc1ccccc1OCCSc1nc2ccccc2o1,1.37% (inactive)
